# Screening results (PubChem)
# Most compounds without a hit are left out; they make up all but 12% or so of the library.
# WT yeast gro inh = growth inhibition of WT yeast, mitochondrial fusion screen; mitochondrial fusion phenotypic screen, WT strain; inhibition, % at 10 µM; 190,000 compounds, 2.1% hits; AID 1362; in the data active means inhibition above about 58%; tested in S. cerevisiae
# RAM network inh = inhibitors of the yeast RAM network. AID 868. S. cerevisiae dse1pr::URA3 reporter, 5-FOA growth OD615, 2 d; analog-sensitive cbk1-as2 kinase mutant strain. inhibition, % at 50 µM. 190,000 compounds, 1.8% hits;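 active means inhibition above a set limit, 3 SD over mean compound inhibition, cut at about 8.4% in these data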;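 further: 0% = DMSO-only wells with no growth and 100% = 10 µM 1-NA-PP1 full growth; inhibition rescues growth on 5-FOA so higher OD means more RAM inhibition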
# Lmaj promast = inhibitors of Leishmania major promastigote growth; inhibition, % at 10 µM; Leishmania major promastigotes, resazurin fluorescence viability; 200,000 compounds, 9% hits; in the data active means inhibition above about 50%;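 further: promastigotes grown with compound for 44 hours at 28 °C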
# ABCB1 inh = human ABCB1 inhibition, ABCG2 as counter-screen; 190,000 compounds, 0.067% hits; AID 1326; P08183; CCRF-Adr cells, JC-1 efflux, flow cytometry; inhibition, % at 6.6 µM; in the data active means inhibition above about 40%;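 further: 0% = vehicle and 100% = reference inhibitor; higher value means more JC-1 retained so stronger ABCB1 efflux block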
# ABCG2 block = human ABCG2 inhibition, ABCB1 as counter-screen; Q9UNQ0; IgMXP3 cells, JC-1 efflux, flow cytometry; inhibition, % at 6.6 µM; 190,000 compounds, 0.1% hits;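 active means inhibition above 80%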;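 further: 0% = DMSO and 100% = nicardipine control wells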
# Target sequence (Q9UNQ0 whole entry, looked up): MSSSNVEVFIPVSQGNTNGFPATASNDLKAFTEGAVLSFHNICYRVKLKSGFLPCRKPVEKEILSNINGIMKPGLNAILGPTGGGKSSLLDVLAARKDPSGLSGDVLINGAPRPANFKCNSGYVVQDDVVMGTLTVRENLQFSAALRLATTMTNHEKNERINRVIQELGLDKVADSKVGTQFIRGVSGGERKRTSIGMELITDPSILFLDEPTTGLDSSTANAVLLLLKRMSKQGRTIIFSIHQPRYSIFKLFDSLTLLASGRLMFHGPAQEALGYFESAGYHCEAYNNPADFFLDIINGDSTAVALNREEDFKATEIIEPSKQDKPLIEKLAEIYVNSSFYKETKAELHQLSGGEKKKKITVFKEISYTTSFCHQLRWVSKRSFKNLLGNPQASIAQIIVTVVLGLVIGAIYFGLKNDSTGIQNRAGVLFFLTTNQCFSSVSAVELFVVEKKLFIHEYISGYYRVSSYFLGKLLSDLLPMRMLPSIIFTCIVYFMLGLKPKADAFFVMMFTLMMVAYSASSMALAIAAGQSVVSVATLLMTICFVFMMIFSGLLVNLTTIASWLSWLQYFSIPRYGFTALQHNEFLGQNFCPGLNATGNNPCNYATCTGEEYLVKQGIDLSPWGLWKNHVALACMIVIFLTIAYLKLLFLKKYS
#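 Test system: IgMXP3 (ABCG2) plus far-red-tagged CCRF-Adr (ABCB1) cells / Amount: 3 million cells/mL in well / Reagent: JC-1 transporter substrate / Timing: 10 min compound exposure, 25 °C / Signal: flow cytometry, 530 nm JC-1 signal / Read-out: percent efflux inhibition, scaled nicardipine 100% to DMSO 0% / Benchmarks: nicardipine as high control, DMSO as low control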
# * hit, by the source's call; . = no result given.
SMILES,WT yeast gro inh,RAM network inh,Lmaj promast,ABCB1 inh,ABCG2 block
O=[N+]([O-])c1ccc(NCCCN2CCOCC2)c([N+](=O)[O-])c1,-27.6,-0.2,84.5*,0.4,1.1
O=C(NCCO)/C(=C\c1ccc(Br)cc1)NC(=O)c1cccs1,12.1,0.5,-2.5,0.6,0.7
Clc1cccc(Nc2ncnc3ccc(Br)cc23)c1,72.8*,3.9,40.2,2.2,21.4
CCC1=NNc2cccc3c(OC)ccc1c23,25.7,6.9,100.5*,0.1,-0.8
CCn1c(O)c(/C=C/C=C/C=Nc2ccccc2)sc1=S,-1.5,2.4,-3.4,0.0,-0.3
Cc1ccc(CSC(Nc2ccc(F)cc2)=C(C#N)C#N)cc1,47.5,2.1,57.9*,4.2,9.6
Cc1ccn2c(NC3CCCCC3)c(C)nc2c1,-11.6,2.0,1.4,0.5,0.7
COc1cc(C(=O)Nc2nc(-c3ccc(C)cc3)cs2)ccc1OCC(=O)N1CCOCC1,13.3,6.9,94.8*,-0.9,-20.8
O=C(NNc1ccc([N+](=O)[O-])cc1)c1ccccc1Cl,27.4,1.7,-11.2,0.0,-0.4
CSc1cnn(Cc2ccccc2)c(=O)c1SCc1ccccc1,28.6,0.9,5.7,0.5,1.5
O=C(Cn1cncn1)NCCCc1ccccc1,-1.7,0.4,-1.2,-0.3,0.2
Cc1ccc(C)n1NC(=O)c1cccc(Cl)c1,-14.1,1.4,92.4*,0.5,4.3
CN(C(=O)c1ccc(S(=O)(=O)c2cccc(Cl)c2)c([N+](=O)[O-])c1)C1CCCCC1,9.0,5.3,99.6*,.,2.2
CCC1CCCCN1C(=O)COc1c(Br)cc(Br)c2cccnc12 (configuration not stated),41.3,-2.3,28.4,1.4,4.6
CCOc1ccc(C2c3cc(OC)c(OC)cc3CC(=O)N2c2ccc(OC)cc2)cc1 (configuration not stated),-0.8,1.1,80.5*,-0.5,-2.0
COc1ccc(OCCC(=O)NCC23CC4CC(CC(C4)C2)C3)cc1,5.9,2.1,97.2*,0.1,9.0
COc1ccc(C2(CNC(=O)c3cc([N+](=O)[O-])cc([N+](=O)[O-])c3)CCCC2)cc1OC,17.7,-0.7,99.6*,3.1,14.5
CCOC(=O)c1cc2occc2n1CCCN1C(=O)c2ccccc2C1=O,24.6,9.2*,-1.8,0.5,1.6
CCOC(=O)C1CCN(C(=O)c2sc3nc(-c4ccccc4)cn3c2C)CC1,-12.3,0.3,-2.7,3.3,4.3
Cc1ccc(Cl)cc1NC(=S)NCCCSC1CCCCC1,86.2*,7.5,34.3,1.4,25.1
O=C(Oc1ccc2cc(Br)ccc2c1)N1CCCCCC1,67.9*,1.0,30.4,0.4,10.3
O=C(Nc1nc(-c2ccc3ccccc3c2)cs1)C1CCN(S(=O)(=O)c2cccs2)CC1,-13.0,3.6,90.6*,0.0,0.0
CCOc1nnnc2c1sc1nc(N3CCOCC3)c3c(c12)CCCC3,-31.1,2.0,23.1,2.4,3.6
Cc1ccc(C(=O)N/C(=C\c2ccc(-c3ccc(Br)cc3)o2)C(=O)NC2CCS(=O)(=O)C2)cc1 (configuration not stated),2.1,3.6,-6.5,0.5,5.1
Fc1cccc(-c2cc3nc4c(c(N5CCN(c6cnccn6)CC5)n3n2)CCCC4)c1,.,.,-0.5,.,.
SMILES,WT yeast gro inh,RAM network inh,Lmaj promast,ABCB1 inh,ABCG2 block
Cc1ccc(C)c(N2CCN(C(=O)C3CCN(c4nc(C)cc(C)n4)CC3)CC2)c1,66.5*,0.8,-4.3,1.2,0.6
C=CCOc1c(Br)cc(CNc2ccc(NC(=O)C(C)C)c(OC)c2)cc1OC,-16.7,6.6,99.2*,1.8,9.0
CC1=CC(=C(C#N)C#N)C=C(C)N1CCC(C)C,0.3,1.3,-1.4,1.6,7.8
Cc1c(C(=O)N2CCOCC2)sc2nc(-c3ccccc3)cn12,-12.1,0.5,-4.8,0.2,1.6
C/C(N)=C(/C#N)C(=O)COC(=O)c1ccc(C#N)cc1,-13.9,0.6,-8.3,0.2,4.3
COc1cc(NC(=O)CN2CCCCC2C)c(C)cc1[N+](=O)[O-] (configuration not stated),-4.5,1.2,69.3*,0.4,12.4
COc1ccc(NC(C)=O)cc1NC(=O)CSc1nnc(-c2ccc(F)cc2)n1N,28.2,2.1,2.6,0.3,0.5
O=C(O)Cc1nn(Cc2ccc(Cl)cc2)c(=O)c2ccccc12,5.6,0.5,-4.6,0.3,0.2
O=C(Nc1nnc(-c2ccc3c(c2)OCCO3)o1)c1ccc(Cc2ccccc2)cc1,61.1*,2.7,-0.8,0.1,1.8
CCCN(CCC)S(=O)(=O)c1ccc(C(=O)N2CCCc3ccccc32)cc1,5.4,8.1,63.5*,1.5,2.0
O=S(=O)(NC1=NCCCCC1)c1ccc2ccccc2c1,-4.9,1.1,-10.0,0.2,0.0
Cc1cccc(NC(=O)N(Cc2nc3ccccc3c(=O)[nH]2)C2CCCC2)c1,78.2*,0.0,11.7,1.1,6.1
CCOC(=O)N1CCN(CCC(=O)Nc2ccc(Br)c(C)c2)CC1,-4.3,-0.4,85.4*,0.8,2.2
OCC1(CCOc2ccccc2)CCN(C2Cc3ccccc3C2)CC1,8.8,0.0,88.2*,1.5,1.1
COc1cc2c(cc1OC)C(c1ccc(-c3ccc(Cl)c(Cl)c3)o1)=NCC2,75.2,2.4,70.8*,2.5,24.2
O=C(Nc1cccc(C(F)(F)F)c1)C(SCCO)c1ccccc1 (configuration not stated),5.2,1.4,-4.4,0.3,-2.8
CC1CCc2c(C(=O)Nc3ccc(N4CCOCC4)cc3)csc2C1 (configuration not stated),2.6,1.0,0.3,0.7,-0.2
O=S(=O)(c1ccc(Br)cc1)N1CCCN(Cc2cccc(F)c2)CC1,55.5,1.9,85.6*,1.2,3.1
CCCn1c(C)cc(C(=O)CSc2nc3ccccc3c(=O)n2Cc2ccco2)c1C,-58.1,9.3*,88.6*,8.0,22.1
NC(=O)c1nsc(C(=O)N(c2cccc(F)c2)C(C(=O)NCC2CCCO2)c2cccs2)c1N (configuration not stated),5.3,4.8,29.0,3.9,3.8
COCCNC(=S)NC1CC2CCC(C1)N2Cc1ccccc1 (configuration not stated),0.7,2.0,14.8,0.8,8.0
COc1ccc(-c2nc(-c3ccccc3)nc(N3CCN(C)CC3)c2C#N)cc1,-0.2,1.4,19.8,0.3,1.1
COc1ccc(Nc2nc(Nc3ccc(OC)cc3)nc(SC3=NCCS3)n2)cc1,47.9,2.3,9.7,1.6,1.1
CC(Sc1nnc(-c2ccc(Cl)cc2Cl)n1Cc1ccccc1)C(=O)Nc1nccs1 (configuration not stated),-4.7,3.1,64.6*,1.0,0.5
COc1ccccc1-n1c(SCC(=O)Nc2ccc3c(c2)OCO3)nc2c(c1=O)SCC2,-1.4,2.0,89.1*,0.3,-0.6
CCC(=O)N1CCN(c2nc(-c3ccccc3)c3c(c2C#N)CCCC3)CC1,6.0,0.8,76.0*,2.8,6.7
COc1cc(C(=O)Nc2cccc(-c3nc4cc(C)cc(C)c4o3)c2)cc(OC)c1OC,5.5,2.1,-0.7,0.9,2.3
